We go through 18 compounds from PubChem BioAssay.

The nature of assay [1]: SK-BR-3 cell growth inhibitors, pilot screen, 24 h, human (AID 572;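 active = viability at or below 10% of carrier control in both of two separate runs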;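 note: compound exposure lasted between 18 and 24 h rather than exactly 24 h; 100% = carrier-treated control wells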). As to conditions: SK-BR-3 viability, CellTiter-Glo luminescence, at 10 µM, stronger effect = lower value. For orientation: ATP-based viability assays read luminescence as a measure of living cells.
The nature of assay [2]: HUVEC growth inhibition – cell-based, human, primary screen (AID 575;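 active = viability at or below 30% in both replicate assays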;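 note: 100% = median of untreated cell wells with 0.1% DMSO on each plate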). As to conditions: HUVEC proliferation, CellTiter-Glo luminescence, 72 h; at 10 µM; stronger effect = lower value. A digest of the protocol:
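Assay system: Primary human umbilical vein endothelial cells | Quantity: 1250 cells per well | Medium: Supplemented EBM, 2% fetal bovine serum | Detection: CellTiter-Glo luminescence measuring cellular ATP | Read-out: % viability vs DMSO wells | Plate: Collagen-coated 384-well format | Times: 72 h exposure, 37 °C, 5% CO2, 30 min RT equilibration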

A short description of assay [3]: growth inhibitors of H69AR lung tumor, primary screen, human, duplicate replicates (AID 580).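 Note: 100% = mean luminescence of untreated wells and 0% = no signal.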 The note with it: H69AR lung tumor cells viability, ATP luminescence, 72 h; at 10 µM; stronger effect = lower value.
A short description of assay [4]: reversal of MRP1-mediated doxorubicin resistance, pilot screen, H69AR cells, doxorubicin co-treatment (AID 601;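 active = viability loss from added drug above about 55%, and viability with drug at most 40%, in both replicates, limit read from the data, passing the limit was not always enough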). As to conditions: CellTiter-Glo, 72 h, at 10 µM; for differential viability (reversal): stronger effect = higher value.
Assay [5] is described as follows: 384-well plate pilot, post-Golgi transport modulator project, inhibition of yeast transport mutant growth (AID 636; in the data active = inhibition above about 31%). The note with it: absorbance 615 nm, about 18 h, stronger effect = higher value.
Assay [6] is described as follows: growth suppression of yeast trafficking mutant, preliminary HTS, modulators of trafficking downstream of Golgi apparatus project, 1536-format plate, OD 615 nm (AID 637; in the data active = inhibition above about 30%). The note with it: yeast transport mutant growth, absorbance 615 nm, 18 h; stronger effect = higher value.
Setting [7] is: H69AR cells + 2 uM doxorubicin, measured here: viability with 2 uM doxorubicin, stronger effect = lower value.
Where [8] appears, read: H69AR cells, compound alone cytotoxicity.

Molecules are shown by their SMILES. The source made the active and inactive calls.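 Rule for the calls, unless noted: active = viability at or under a set limit in both replicates, limit being median viability minus 3 SD (cut at about 48% in these data, passing the limit was not always enough); inconclusive = at or under the limit in just one replicate; inactive = at or above the limit in both replicates.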

What is called viability is a read-out of living cells in per cent, often relative to untreated cells. As a reminder, the inhibition is the change of the read-out against control, counted positive when it falls. For `COC(=O)c1c(NC(=O)CCc2ccc(C)o2)sc(C)c1C`, the viability was 112% (inactive) in assay [1]; 90.5% (inactive) in assay [2]; 81.7% (inactive) in assay [3]; 79.9% in assay [4] (setting [7]); 81.7% in assay [4] (setting [8]). In addition, in assay [4] (H69AR cells + 2 uM doxorubicin), the differential viability (reversal) is 1.81% (inactive). Also, the inhibition in assay [5] is -2.4% (inactive); in assay [6] it was 1.27% (inactive).

Consider `O=C1OC(c2ccc(O)cc2)(c2ccc(O)cc2)c2ccccc21`, for which the viability in assay [1] was 83% (inactive); in assay [2] it was 48.8% (inactive); in assay [3], 102% (inactive); in assay [4] (setting [7]), 97.7%; in assay [4] (setting [8]) it was 102%. Besides, the differential viability (reversal) in assay [4] (H69AR cells + 2 uM doxorubicin) is 4.57% (inactive). Further, the figures for the inhibition in assay [5] and in assay [6] were -2.73% (inactive) and 8.67% (inactive), respectively.

As for `CC(CCc1ccccc1)NCC(O)c1ccc(O)c(C(N)=O)c1` (centres undefined), the viability in assay [1] is 94% (inactive); in assay [2], 104% (inactive); in assay [3], 93.8% (inactive); in assay [4] (setting [7]), 92%; in assay [4] (setting [8]), 93.8%. Further, in assay [4] (H69AR cells + 2 uM doxorubicin), the differential viability (reversal) was 1.8% (inactive). For the same compound, the inhibition is 1.17% (inactive) in assay [5] and -3.17% (inactive) in assay [6].

For the compound `O=C(COC(=O)c1cnccn1)Nc1ccc2c(c1)OCO2`, the viability in assay [1] was 130% (inactive); in assay [2], 82% (inactive); in assay [3], 91.6% (inactive); in assay [4] (setting [7]) it was 88.7%; in assay [4] (setting [8]) it was 91.6%. The differential viability (reversal) in assay [4] (H69AR cells + 2 uM doxorubicin) was 2.88% (inactive). Moreover, the results for the inhibition in assay [5] and in assay [6] were 0.65% (inactive) and 2.46% (inactive), respectively.

As to `Cc1c(Cl)cccc1NC(=O)CCN1CCCCCC1`, the viability was 116% (inactive) in assay [1]; 103% (inactive) in assay [2]; 88.3% (inactive) in assay [3]; 86.2% in assay [4] (setting [7]); 88.3% in assay [4] (setting [8]). For the same compound, the differential viability (reversal) in assay [4] (H69AR cells + 2 uM doxorubicin) was 2.1% (inactive). In addition, the inhibition was -6.85% (inactive) in assay [5] and 5.64% (inactive) in assay [6].

Regarding `C=CCN1C(=O)CS/C1=C(\C#N)S(=O)(=O)c1ccc(C)cc1`, the viability in assay [1] was 114% (inactive); in assay [2], 96.2% (inactive); in assay [3] it was 85.5% (inactive); in assay [4] (setting [7]) it was 88.2%; in assay [4] (setting [8]), 85.5%. For the same compound, the differential viability (reversal) in assay [4] (H69AR cells + 2 uM doxorubicin) is -2.67% (inactive). Besides, the inhibition was -5.62% (inactive) in assay [5] and -1.45% (inactive) in assay [6].

In the case of `Cc1occc1-c1nc(-c2ccncc2)no1`, the viability was 79% (inactive) in assay [1]; 83.2% (inactive) in assay [2]; 95.4% (inactive) in assay [3]; 92.5% in assay [4] (setting [7]); 95.4% in assay [4] (setting [8]). For the same compound, the differential viability (reversal) in assay [4] (H69AR cells + 2 uM doxorubicin) was 2.9% (inactive). Besides, the results for the inhibition in assay [5] and in assay [6] were 0.96% (inactive) and -8.87% (inactive), respectively.

With `CCCOc1cccc(C(=O)Nc2cc(NC(=O)c3ccco3)ccc2OC)c1`, the viability in assay [1] was 88% (inactive); in assay [2], 85.1% (inactive); in assay [3], 85% (inactive); in assay [4] (setting [7]), 91.1%; in assay [4] (setting [8]), 85%. In addition, in assay [4] (H69AR cells + 2 uM doxorubicin), the differential viability (reversal) was -6.07% (inactive). Besides, the inhibition in assay [5] was -3.78% (inactive); in assay [6], -2.55% (inactive).

In the case of `O=C(CN1C(=O)c2ccccc2S1(=O)=O)Nc1ccc(S(=O)(=O)N2CCCCCC2)cc1`, the viability in assay [1] was 110% (inactive); in assay [2], 81.4% (inactive); in assay [3], 103% (inactive); in assay [4] (setting [7]), 89.3%; in assay [4] (setting [8]), 103%. Further, in assay [4] (H69AR cells + 2 uM doxorubicin), the differential viability (reversal) is 14.2% (inactive). Further, the inhibition in assay [5] is 5.48% (inactive); in assay [6], -1.45% (inactive).

Consider `CC(C)(C)C(=O)NC1CCN(C(=O)N2CCCC2)CC1`, for which the viability was 93% (inactive) in assay [1]; 102% (inactive) in assay [2]; 94.5% (inactive) in assay [3]; 83.2% in assay [4] (setting [7]); 94.5% in assay [4] (setting [8]). Also, the differential viability (reversal) in assay [4] (H69AR cells + 2 uM doxorubicin) is 11.3% (inactive). The inhibition in assay [5] was -8.24% (inactive); in assay [6], 2.91% (inactive).

On to `O=C(c1cnc2sccn2c1=O)N1CCc2ccccc2C1`, for which the viability in assay [1] was 95% (inactive); in assay [2], 95.7% (inactive); in assay [3] it was 104% (inactive); in assay [4] (setting [7]), 96.2%; in assay [4] (setting [8]) it was 104%. In addition, in assay [4] (H69AR cells + 2 uM doxorubicin), the differential viability (reversal) was 7.95% (inactive). Besides, the results for the inhibition in assay [5] and in assay [6] were -2.8% (inactive) and -4.36% (inactive), respectively.

Consider `COc1ccc(/C=C/C(=O)Nc2ccccc2C(=O)O)cc1OC`, for which the viability in assay [1] was 104% (inactive); in assay [2] it was 64.4% (inactive); in assay [3], 94.7% (inactive); in assay [4] (setting [7]), 94.1%; in assay [4] (setting [8]), 94.7%. The differential viability (reversal) in assay [4] (H69AR cells + 2 uM doxorubicin) was 0.56% (inactive). Besides, the figures for the inhibition in assay [5] and in assay [6] were 0.78% (inactive) and -1.83% (inactive), respectively.

For the compound `[O-][n+]1onc2c1CCc1nnc(-c3ccccc3)cc1-2`, the viability in assay [1] was 93.5% (inactive); in assay [2], 113% (inactive); in assay [3], 76.2% (inactive); in assay [4] (setting [7]), 32.6%; in assay [4] (setting [8]), 76.2%. In addition, the differential viability (reversal) in assay [4] (H69AR cells + 2 uM doxorubicin) was 43.7% (inactive). For the same compound, the inhibition is -1.18% (inactive) in assay [5] and 8.03% (inactive) in assay [6].

In the case of `CCOC(=O)c1c(C)oc2ccc(NS(=O)(=O)c3ccc4c5c(cccc35)C(=O)N4)cc12`, the viability was 103% (inactive) in assay [1]; 76.9% (inactive) in assay [2]; 83.9% (inactive) in assay [3]; 83.1% in assay [4] (setting [7]); 83.9% in assay [4] (setting [8]). In addition, the differential viability (reversal) in assay [4] (H69AR cells + 2 uM doxorubicin) was 0.75% (inactive). In addition, the inhibition was -7.53% (inactive) in assay [5] and 5.27% (inactive) in assay [6].

As to `O=C(O)CCn1c(=O)c2ccccc2c2ccccc2c1=O`, the viability in assay [1] is 87% (inactive); in assay [2], 109% (inactive); in assay [3], 100% (inactive); in assay [4] (setting [7]) it was 94.8%; in assay [4] (setting [8]) it was 100%. Moreover, the differential viability (reversal) in assay [4] (H69AR cells + 2 uM doxorubicin) is 5.16% (inactive). Besides, the figures for the inhibition in assay [5] and in assay [6] were 0.14% (inactive) and -8.06% (inactive), respectively.

Turning to `CCCS(=O)(=O)N1CCCC(C(=O)NC(C)c2ccc3c(c2)OCCO3)C1` (centres undefined), the viability in assay [1] was 79% (inactive); in assay [2], 71.3% (inactive); in assay [3], 93.9% (inactive); in assay [4] (setting [7]), 87.8%; in assay [4] (setting [8]), 93.9%. In assay [4] (H69AR cells + 2 uM doxorubicin), the differential viability (reversal) is 6.12% (inactive). For the same compound, the inhibition in assay [5] was -2.34% (inactive); in assay [6], 0.49% (inactive).

`O=C(CN1C(=O)c2ccccc2C1=O)Nc1ccc(S(=O)(=O)NCC2CCCO2)cc1` (centres undefined): the viability in assay [1] was 89% (inactive); in assay [2], 107% (inactive); in assay [3], 96.4% (inactive); in assay [4] (setting [7]) it was 110%; in assay [4] (setting [8]), 96.4%. In addition, the differential viability (reversal) in assay [4] (H69AR cells + 2 uM doxorubicin) was -14.1% (inactive). The inhibition in assay [5] was -7.4% (inactive); in assay [6] it was -4.91% (inactive).

For the compound `O=C(Nc1ccccc1)N1CCC(c2ccccc2)C1` (centres undefined), the viability is 62% (inactive) in assay [1]; 109% (inactive) in assay [2]; 86.7% (inactive) in assay [3]; 67.5% in assay [4] (setting [7]); 86.7% in assay [4] (setting [8]). For the same compound, in assay [4] (H69AR cells + 2 uM doxorubicin), the differential viability (reversal) was 19.2% (inactive). In addition, the inhibition in assay [5] is -2.6% (inactive); in assay [6] it was 4.92% (inactive).
